Data set [1] deals with Staphylococcus aureus. The data set is described as follows: Inhibitory concentration against Staphylococcus aureus. The data set is classed as functional, organism-based.
Data set [2] has as its system Staphylococcus aureus. The data set is described as follows: Inhibitory concentration against methicillin-resistant Staphylococcus aureus. The data set is classed as functional, organism-based.
The subject of data set [3] is Mycobacterium intracellulare. Kind of data set: Inhibitory concentration against Mycobacterium intracellular. The data set is classed as functional, organism-based.
Data set [4] has as its system Staphylococcus aureus. The data set is described as follows: Minimal inhibitory concentration against Staphylococcus aureus; Range is 0.5-6.25 ug/mL. The data set is classed as functional.
Data set [5] relates to Cryptococcus neoformans. Kind of data set: Inhibitory concentration against Cryptococcus neoformans. In kind it is functional, organism-based.
Data set [6] in a line: Tmax in rats. In kind it is ADME, organism-based. Conditions: rat, in vivo; call rule not given here.
A short description of data set [7]: Apparent volume of distribution at 10 mg/kg in rat upon intravenous administration. The data set is classed as ADME, organism-based. More on the design: dose 10 mg/kg, route intravenous. The settings on record: in vivo. The method in brief:
(§1)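 Male Sprague-Dawley rats (280-320 g), jugular/carotid cannulated the day before, fasted until 12 h post-dose. Given 10 mg/kg iv as a 5 min jugular infusion, approx. 3 mg/mL in 10% v/v ethanol/50 mM tartrate buffer pH 3.0. Carotid blood sampled over 96 h; plasma by validated HPLC/MS (LOQ 10 ng/mL). Parameters estimated from mean plasma concentrations, n = 3.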

Data set [8] can be described thus: Half-life at 10 mg/kg in rat upon intravenous administration. The data set is classed as ADME, organism-based. More on the design: dose 10 mg/kg, route intravenous. The settings on record: in vivo. The essentials:
as §1

The nature of data set [9]: Cmax in rats. In kind it is ADME, organism-based. The settings on record: rat, in vivo.
Data set [10] can be described thus: Oral bioavailability in rat. The data set is classed as ADME, organism-based. The settings on record: in vivo.
In data set [11] the test system is Staphylococcus aureus. The data set is described as follows: Minimal inhibitory concentration against methicillin-resistant Staphylococcus aureus; Range is 0.5-6.25 ug/mL. The data set is classed as functional.
Data set [12] has as its system Mycobacterium intracellulare. Kind of data set: Minimal inhibitory concentration against Mycobacterium intracellular; Range is 0.5-6.25 ug/mL. The data set is classed as functional.
Data set [13] in a line: Plasma clearance at 10 mg/kg in rat upon intravenous administration. In kind it is ADME, organism-based. More on the design: dose 10 mg/kg, route intravenous. The essentials: as §1
Data set [14] has as its system Human immunodeficiency virus 1. The data set is described as follows: Effective concentration against HIV-1. The data set is classed as functional, organism-based.
Data set [15] can be described thus: Partition coefficient (logP). The data set is classed as physicochemical. The settings on record: octanol/water.
The test system of data set [16] is Mycobacterium intracellulare. The data set is described as follows: Inhibitory concentration against Mycobacterium intracellular; Not active. In kind it is functional, organism-based.
Data set [17] concerns Staphylococcus aureus. The data set is described as follows: Inhibitory concentration against Staphylococcus aureus; Not active. The data set is classed as functional, organism-based.
For data set [18], the system named is Staphylococcus aureus. The data set is described as follows: Inhibitory concentration against methicillin-resistant Staphylococcus aureus; Not active. The data set is classed as functional, organism-based.
In data set [19] the test system is Cryptococcus neoformans. The data set is described as follows: Inhibitory concentration against Cryptococcus neoformans; Not active. The data set is classed as functional, organism-based.
The species named for data set [20] is Rattus norvegicus. The data set is described as follows: Concentration for 50% increase in lactate dehydrogenase release in rat neonatal brain microglia cells. The data set is classed as functional. The method in brief:
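Lactate dehydrogenase released from rat neonatal brain microglia serves as the marker of cell toxicity. The value is expressed as LDH50.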

For data set [21], the species on record is Rattus norvegicus. Kind of data set: Inhibitory activity against superoxide anion generation in rat neonatal brain microglia cells. In kind it is functional, cell-based. The essentials:
(§2)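 Rat neonatal brain microglia stimulated with phorbol ester. Release of superoxide anion or thromboxane B2 is measured, and inhibition is expressed as IC50.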

Data set [22] is described as follows: Inhibitory activity against thromboxane B2. More on the design: species or system Rattus norvegicus. The essentials: as §2

Each structure is given as a SMILES string. Converted amounts (≈) assume the structure as drawn.

The record followed here is ChEMBL document CHEMBL1148348, “New manzamine alkaloids from an Indo-Pacific sponge. Pharmacokinetics, oral availability, and the significant activity of several manzamines against HIV-I, AIDS opportunistic infections, and inflammatory diseases” (J Med Chem, 2004).

Usually IC50 stands for the midpoint of a concentration-inhibition curve. A high value points to a need for much substance. The MIC is the least concentration at which growth counts as inhibited. The low end stands for a more susceptible organism, the high end for a less susceptible organism. As a reminder, the Tmax is the time at which the peak concentration occurs. As usually defined, the half-life is the time in which the quantity being followed falls by half. Low readings indicate fast loss, high ones slow loss. The term Cmax denotes the peak of the concentration-time curve. What is called bioavailability is the share of a dose that reaches the circulation, judged against a reference dose that is usually intravenous. Higher therefore signals much systemic uptake. By clearance is commonly meant the volume of plasma or blood freed of the substance per unit of time. Read a low clearance as a low capacity for elimination. Broadly, the EC50 is the concentration giving half of the maximal effect. High values mean a need for much substance, low ones an effect from little substance. One may read the logP as the decadic logarithm of the partition coefficient of the neutral form, usually between octanol and water. A high value points to higher lipophilicity. Take `O[C@]12C=C(c3[nH]ccc4c5ccccc5nc3-4)[C@@H]3CCN(CCCC/C=C\CC1)C[C@@]31C[C@@H]3/C=C\CCCCN3[C@H]12` [MANZAMINE]: the IC50 is 0.5 µg/mL (≈ 0.911 µM) in data set [1], 0.7 µg/mL (≈ 1.28 µM) in [2], 0.35 µg/mL (≈ 0.638 µM) in data set [3] and 3 µg/mL (≈ 5.47 µM) in data set [5]. The MIC in [4], in data set [11] and in data set [12] was less than 6.25 µg/mL in each case. The Tmax in [6] was 10 h. Also, in data set [7], the Vd is 23.7 L/kg. The half-life in data set [8] is 53.7 h. Further, the Cmax in data set [9] stood at 1070 ng/mL. The bioavailability in data set [10] turned out to be 20.6%. In data set [13], this molecule showed a clearance of 5.1 mL/min/kg. In data set [14], this molecule registered an EC50 of 4.2 µM. The logP in data set [15] was 8.34.
With `Oc1cccc2c3cc[nH]c(C4=C[C@]56CC/C=C\CCCCN7CC[C@@H]4[C@]4(C[C@@H]8/C=C\CCC[C@@H](O5)N8[C@H]46)C7)c-3nc12` [12,28-OXA-8-HYDROXY-MANZAMINE A], the IC50 result in [16], in data set [17], in data set [18] and in [19] was “Not Active” throughout.
On to `O=C1CCCN2[C@@H](CC1)C[C@]13CN4CCCC/C=C\CC[C@](O)(C=C(c5nccc6c5[nH]c5c(O)cccc56)C1CC4)[C@H]23` (stereo partly specified) [MANZAMINE F], for which the IC50 entry in data set [17] and in [18] was “Not Active” in each case.
`OC1=C[C@@]2(O)CC/C=C\CCCCN3CC[C@@H]1[C@]1(C[C@@H]4/C=C\CCCCN4[C@H]12)C3` [IRCINOL A]: the IC50 result in data set [17] and in [19] was “Not Active” in each case.
For `O=CC1=C[C@@]2(O)CC/C=C\CCCCN3CC[C@@H]1[C@]1(C[C@@H]4/C=C\CCCCN4[C@H]12)C3` [IRCINAL], the IC50 result in [16], in [17], in data set [18] and in data set [19] was “Not Active” each time.
With `Oc1cccc2c1[nH]c1c(C3=C[C@@]4(O)CC/C=C\CCCCN5CC[C@@H]3[C@]3(CC6/C=C\CCCCN6[C@H]34)C5)nccc12` (stereo partly specified), the MIC in [4] and in data set [12] was less than 6.25 µg/mL throughout. The same molecule had an LDH50 in [20] greater than 30 µM. The IC50 in data set [21] and in [22] was greater than 30 µM each time.
Consider `O=C1CCCN2[C@@H](CC1)C[C@]13CN4CCCC/C=C\CC[C@](O)(C=C(c5nccc6c5[nH]c5ccccc56)C1CC4)[C@H]23` (stereo partly specified) [MANZAMINE E], for which the IC50 entry in data set [17], in data set [18] and in data set [19] was “Not Active” each time.
`Cc1cn([C@H]2C[C@H](N=[N+]=[N-])[C@@H](CO)O2)c(=O)[nH]c1=O` [ZIDOVUDINE] registered an EC50 in data set [14] of 0.004 µM. That is a single-digit nanomolar value.
`C1=C(c2[nH]ccc3c4ccccc4nc2-3)[C@@H]2CCN3CCCC/C=C\CC[C@]14O[C@@H]1CCC/C=C\[C@H]5C[C@@]2(C3)[C@H]4N51` [12,28-OXAMANZAMINE A]: the 50% inhibitory concentration (IC50) entry in data set [16], in [17], in data set [18] and in [19] was “Not Active” each time. Besides, the EC50 in data set [14] was 22.2 µM.
